# Assay results published in ChEMBL document CHEMBL4513216, “Probing the Open Global Health Chemical Diversity Library for Multistage-Active Starting Points for Next-Generation Antimalarials” (ACS Infect Dis, 2020).
# Test: Toxicity liver stage against HepG2, at 10uM
# Type: cell-based
# Set-up: test concentration 10 uM, cell line HepG2-A16-CD81EGFP
# Conditions: human, HepG2-A16-CD81EGFP cells; read-out: INHIBITION
# How it was run: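 Uninfected HepG2-A16-CD81EGFP cells, 3 × 10^3 per well, 1536-well, plated on prespotted compound at 10 μM final, parasite-free screening media added to match infected plates; puromycin 10 μM positive, DMSO 0.5% negative; run in parallel with 48 h PbLuc assay at 37 °C, 5% CO2; viability by CellTiter-Glo luminescence, normalized to controls.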
row,SMILES,cytotoxicity at 10 µM [%]
1,CCCc1ccc2oc(C(=O)N3CCN(CCC(N)=O)CC3)c(C)c2c1,0.424
2,CCCn1nnnc1COc1cc(OC)ccc1C(=O)OC,-2.04
3,O=C(NC[C@H]1OC[C@@H](NC2CCC2)[C@@H]1O)c1cccs1,1.76
4,c1ccc(-c2nnc([C@H]3CCN(C4CCOCC4)C3)o2)cc1,-1.05
5,CCC1CN(CC(=O)NCCN2CCCC2)c2ccccc2S1 (stereo not given),-13.1
6,COCCNC(=O)c1cccnc1Sc1cc(OC)ccc1OC,0.734
7,Cc1ccc(-c2nnc(CN3CCN(c4ccccn4)CC3)o2)cc1,-5.34
8,CN1CC[C@H](N(C)Cc2ccccc2)C[C@H](O)C1,-0.895
9,CCOc1nn(CC)cc1-c1nnc(SCc2ccccn2)n1C,-2.95
10,O=S(=O)(NCC(O)c1cccs1)c1ccccc1Cl (stereo not given),-67
11,COc1ccc(F)cc1S(=O)(=O)N1CCN(CCn2ccnc2)CC1,-7.72
12,Cc1ccnc(OC[C@]23COC[C@H]2CN(C(=O)c2ncccn2)C3)n1,-3.18
13,CCOCC1CN(C(=O)c2ccco2)Cc2cnn(C)c21 (stereo not given),6.14
14,Cc1ccc(N2CCc3ncc(CNc4ccccn4)n3CC2)nn1,5.41
15,Cn1cc(CN2CC3(CCN(Cc4ccsc4)C3)C2)cn1,-0.182
16,CCS(=O)(=O)N1CC[C@H]2O[C@H](c3nc(C)no3)CC[C@H]21,6.73
17,O=C(O)c1nnn(-c2ccc(C(F)(F)F)cc2)c1-c1ccncc1,7.33
18,CCOCCCNC(=O)CN(c1ccc(C)c(C)c1)S(C)(=O)=O,7.74
19,CCCOC1Sc2nnc(C)n2N=C1c1ccccc1 (stereo not given),1.57
20,Cn1cc(C(=O)NC[C@@H]2OC[C@H]3CN(S(C)(=O)=O)CC[C@H]32)cn1,-9.12
21,COc1ccc(C2=Nn3c(CCCN)nnc3-c3ccccc3C2)cc1,3.07
22,CSCc1cccc(S(=O)(=O)NCCCN2CCOCC2)c1,-8.63

row,SMILES,cytotoxicity at 10 µM [%]
1,O[C@@H]1C[C@H]2CN(Cc3ccccc3)[C@H](Cc3ccccc3)CN2C1,-0.658
2,Cc1cccc(CNC(=O)CC2CCN(Cc3ccccn3)CC2)n1,10.1
3,CCN1CCCC1CNCc1cc2cc(OC)c(OC)cc2[nH]c1=O (stereo not given),2.63
4,Cc1ccc(N2CCOC(C)(C(=O)N(C)C)C2)nn1 (stereo not given),-4.43
5,COc1ncc(CN(C)C2CCN(C(C)C)CC2)cn1,5.15
6,O=C(NCc1ccccn1)c1cnc(C2CCCN2)cn1 (stereo not given),3.62
7,COc1ccccc1-c1ccccc1CC1(C(=O)O)CCNCC1,-0.782
8,Cc1cc(C2CCCCN2C(=O)c2cccn2C)nc2nccn12 (stereo not given),-17.6
9,Cc1cc(C(N)=O)nc(C2(C)CCCN2Cc2cnn(C)c2)n1 (stereo not given),-23.6
10,CNc1cc(C2CCCN(Cc3ccccc3OCC(=O)O)C2)ccn1 (stereo not given),-24.8
11,CNCC(=O)N1CCCCC1c1nccc(C)n1 (stereo not given),-15.4
12,CC(=O)N1CCN(c2cc(CCNC(=O)C(C)C)nc(C3CC3)n2)CC1,-21.3
13,CC1CS(=O)(=O)CCN1Cc1ccccc1OCC(F)(F)F (stereo not given),-4.86
14,CC(C)n1nc2c(cc1=O)CN(CC1CCCCO1)CC2 (stereo not given),14.5
15,CC(c1nc(-c2cccnc2)no1)N(C)CCCOc1ccccc1 (stereo not given),-2.14
16,CN(Cc1nnc2n1CCC2)C(=O)c1ccc(=O)n(C)n1,-8.16
17,N#CC(NC(=O)CNC(=O)c1ccccc1)c1ccsc1 (stereo not given),1.8
18,O=C(NCCNc1ccccn1)NC1CCCC1,-5.81
19,COCc1nc(C(=O)OCC2CCN(c3ccccc3)C2)cs1 (stereo not given),-1.31
20,O=C(NCCc1ccn(-c2ccc(F)cc2)n1)C1CCCOC1 (stereo not given),6.65
21,O=C(NCCN1CCOCC1)N(CCCO)C1CCCc2ccccc21 (stereo not given),-9.69
22,O=C(NCCCOCc1ccco1)c1cccnc1N1CCOCC1,-8.5

row,SMILES,cytotoxicity at 10 µM [%]
1,COCCCNC(=O)Nc1cccc2ncccc12,-4.84
2,CNS(=O)(=O)c1ccc(CNC(=O)N(C)CC(C)C)cc1,1.08
3,CC(C)C(Sc1cccs1)C(=O)NCc1cccnc1 (stereo not given),-5.15
4,COc1ccccc1CN(CC1CCCO1)C(=O)c1csnn1 (stereo not given),-0.636
5,CNC(=O)c1ccc(S(=O)(=O)NCCc2ccccn2)cc1,-14.3
6,c1ccc2sc(NCC3(N4CCOCC4)CCSC3)nc2c1 (stereo not given),0.375
7,COCc1nc2cc(NCc3ccncc3)ccc2o1,-3.3
8,CC(CNC(=O)N1CCN(c2cnccn2)CC1)Cc1cccs1 (stereo not given),1.7
9,N#Cc1cccc(NC(=O)N[C@H](CO)c2ccccc2)c1,-12.2
10,N#Cc1ccc(OCCOc2ccccc2C(=O)N2CCOCC2)cc1,-7.38
11,CS(=O)(=O)NCC1CCCN(Cc2ccc(F)c3cccnc23)C1 (stereo not given),-12.6
12,COc1cc(C)sc1C(=O)N1CCC(Nc2cccnc2)CC1,-5.07
13,O=C(NC1CC1)[C@@H]1CCO[C@@H]2CCN(Cc3ccco3)C[C@H]21,-86.6
14,CC(C)Nc1ncnc2c1CCN(C(=O)CC1CCCC1)CC2,-81.5
15,CC(=O)N1CC[C@H]2OCC[C@@H](C(=O)NCc3ccco3)[C@@H]2C1,-77.4
16,Cc1cc(NC(C)c2n[nH]c(C)n2)n2nc(C)c(C)c2n1 (stereo not given),-11.4
17,CC(C)=CCCC1(C)CCC(=O)N(CCNc2nc(C)cc(=O)[nH]2)C1 (stereo not given),3.18
18,COc1ccccc1C(=O)C1CCCN(c2cc(C#N)ccn2)C1 (stereo not given),7.56
19,COc1nc(C)c(C(=O)N2CCC(C(O)Cc3ccccc3)CC2)s1 (stereo not given),4.18
20,CC(CO)CN(Cc1ccccc1)Cc1cnc2ccccc2n1 (stereo not given),6.6
21,NC1(C(=O)N2CCC(c3cc(-c4ccccc4Cl)n[nH]3)CC2)CCC1,-3.66
22,Cc1ccc(C(=O)N2CC(Oc3ccccc3C)C2)s1,17.1

row,SMILES,cytotoxicity at 10 µM [%]
1,COc1ccc(F)c(-c2nccn2CCN2CCCC2)c1,-11.8
2,Cc1ccccc1N1CCN(C(=O)Cc2ccc3c(c2)OCO3)CC1=O,6.17
3,CCc1nccn1CCCNC(=O)CN1CCN(c2ncccn2)CC1,-7.54
4,CSc1ccc(CN(CCO)C(=O)CCNC(C)=O)cc1,5.42
5,Cc1ccc(OCC2CCCN(C(=O)CCn3ccccc3=O)C2)cc1 (stereo not given),-4.27
6,CC(C)(CN1CCC(Cc2ccc(C(=O)O)cc2)C1)N1CCOCC1 (stereo not given),2.17
7,CC(Cc1cn(CCc2n[nH]c(=O)[nH]2)nn1)c1ccccc1 (stereo not given),-0.591
8,Cc1nnsc1CN(C)C(=O)c1ccc(CSc2nnc[nH]2)o1,-3.33
9,CCC[C@H]1CN(C2CCOCC2)C[C@@H]1NC(=O)CCn1ccnc1C,5.78
10,CC(c1nccs1)N(C)C(=O)c1cc(CN(C)Cc2ccccc2)on1 (stereo not given),12.2
11,Cc1nc2c(c(NCC(c3cccnc3)N3CCOCC3)n1)CCNC2 (stereo not given),-11.1
12,Cn1cc(Cl)cc1C(=O)N1CCC2(CCCN(CC3CC3)C2=O)C1 (stereo not given),1.96
13,Cc1nc2c(c(N3CCC(CCn4cccn4)CC3)n1)CCNCC2,4.3
14,CCS(=O)(=O)N[C@H]1CN(CC(C)(C)N2CCOCC2)C[C@@H]1C1CC1,1.04
15,CC(C)=CCN1C[C@@H]2CN(C(=O)c3cnccc3C)C[C@]2(C(=O)O)C1,2.85
16,Cc1cc(C(F)(F)F)cc(=O)n1CCn1cc(Cl)cn1,0.382
17,CC(C)(C)N1CC(C(=O)N2CC(Oc3ccc(F)cc3)C2)CC1=O (stereo not given),1.88
18,c1ccc(C2CCCN(Cc3cc4n(n3)CCNC4)CC2)cc1 (stereo not given),1.9
19,Cc1ccc(OCC2CCCN(C(=O)Cn3ccccc3=O)C2)cc1 (stereo not given),0.55
20,COCCN1CCCC(c2nc3c([nH]2)CC(C)(C)CNC3=O)C1 (stereo not given),-11.6
21,Cc1cccnc1NCCNC(=O)[C@H]1CNC[C@@H](C(=O)N2CCCC2)C1,-11.3
22,COc1ncccc1C(=O)NCC(C)Oc1cccnc1 (stereo not given),-8.45

row,SMILES,cytotoxicity at 10 µM [%]
1,COCCN(C)C(=O)Cn1cccc(OC)c1=O,-14.8
2,Cc1cnn(CCNCC(=O)NCc2ccccc2)c1,-4.25
3,CC(NC(=O)NCC1(N2CCCCC2)CCCCC1)c1nncn1C (stereo not given),-9.78
4,O=C(c1cnc(-c2cccs2)s1)N1CCCN2CCCC2C1 (stereo not given),-13.9
5,CC(=O)NC1CCN(c2cnc(C3CCNCC3)cn2)CC1,8
6,CN(C)CCN(Cc1ccccn1)Cc1ccnn1C1CCCCO1 (stereo not given),1.6
7,Cc1c[nH]nc1C1CCCN1Cc1nccn1C (stereo not given),-3.34
8,CN1CCC2(CC1)CN(C(=O)c1cnccn1)Cc1ccccc12,-82.2
9,Cc1nc(CO[C@H]2CN(Cc3cccs3)[C@@H]3COC[C@H]23)cs1,-2.19
10,CCc1nc2ccccc2c(=O)n1CC1(O)CCN(C(=O)C2CC2)CC1,-18.3
11,NCCc1c(-c2ccccc2)[nH][nH]c1=O,5.95
12,Cc1cnc(N2CC[C@@H]3O[C@@H](COCC(=O)N(C)C)CC[C@@H]32)nc1,0.0508
13,CN(C)C(=O)[C@H]1C[C@H]2[C@H](CCN2Cc2ccc3c(c2)OCO3)O1,2.36
14,CN1CCN(CCO)C(=O)C12CCN(Cc1ccsc1)CC2,3.66
15,CN1CCCc2cc(-c3cncn3CC(=O)NC(C)(C)C)ccc21,-28.9
16,Cc1cccc(CN2CC[C@@H]3[C@@H](CO[C@H]3CNc3ncccn3)C2)n1,-5.55
17,COCC1CC2(CCN(Cc3cnn(C)c3)CC2)CN1c1ncccn1 (stereo not given),-8.19
18,CCn1ncc2c1CN(C(=O)Cc1ccccn1)CC2COC (stereo not given),-70.7
19,Cc1oncc1C(=O)N1CC[C@H]2[C@@H]1CCC(=O)N2c1cccnc1,-76.3
20,Cc1noc(C)c1CN1CCO[C@H]2CN(Cc3cncn3C)C[C@H]21,-1.62
21,O=S(=O)(C1CC1)N1CC[C@]2(C[C@@H](Oc3ncccc3F)CO2)C1,-74.1
22,C=c1ccoc1=C1NN=C(CNCC2CCCN2c2cccnn2)O1 (stereo not given),-13.7
